Experimental findings from ChEMBL document CHEMBL1240480, “Design, synthesis and biological evaluation of L-dopa amide derivatives as potential prodrugs for the treatment of Parkinson's disease” (Eur J Med Chem, 2010) are described below.

In data set [1] the test system is Rattus norvegicus. Description: Antiparkinsonian activity in 6-hydroxydopamine lesioned Wistar rat assessed as duration of rotation per 10 mins at 14.74 mg/kg, ip. It is filed as functional. Conditions: route intraperitoneal. A digest of the protocol:
(§1)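 The 6-OHDA-lesioned male Wistar rats were apomorphine-screened (>6 turns/min) and given benserazide 10 mg/kg, then a saline-vehicle dose of 63.4 µmol/kg ip or po (n=4–8). Rotations were counted per 10 min for 4 h. Duration of activity was the time turning >10 turns per 10 min, expressed as % of the L-dopa effect.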

The subject of data set [2] is Rattus norvegicus. Description: Antiparkinsonian activity in 6-hydroxydopamine lesioned Wistar rat assessed as duration of rotation per 10 mins at 14.74 mg/kg, po. It counts as functional. A digest of the protocol:
as §1

For data set [3], the system named is Rattus norvegicus. Description: Antiparkinsonian activity in 6-hydroxydopamine lesioned Wistar rat assessed as number of rotation per 10 mins at 14.74 mg/kg, ip. It is filed as functional. Conditions: route intraperitoneal. A digest of the protocol: (§2)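 Rotometer assay in unilaterally 6-OHDA-lesioned male Wistar rats (apomorphine-confirmed, >6 turns/min). Benserazide 10 mg/kg was given, followed by compound at 63.4 µmol/kg ip or po in saline (n=4–8 per treatment). Rotations were recorded per 10 min for 240 min. Peak (maximum) rotations per 10 min were taken and expressed relative to L-dopa.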

The subject of data set [4] is Rattus norvegicus. Description: Antiparkinsonian activity in 6-hydroxydopamine lesioned Wistar rat assessed as number of rotation per 10 mins at 14.74 mg/kg, po. It is filed as functional. Summed up:
as §2

For data set [5], the system named is Rattus norvegicus. Description: Antiparkinsonian activity in 6-hydroxydopamine lesioned Wistar rat assessed as area under curve measured as number of rotation per 10 mins at 14.74 mg/kg, po. It is filed as functional. Summed up:
(§3)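 Male Wistar rats were given desipramine (25 mg/kg ip) and then a unilateral 6-OHDA injection (8 µg free base) into the left medial forebrain bundle. Lesions were confirmed ≥2 weeks later by apomorphine (0.5 mg/kg sc), accepting rats with >6 turns/min. Rats (n=4–8) received benserazide 10 mg/kg and 30 min basal recording, then drug at 63.4 µmol/kg ip or po in saline. Contraversive rotations were counted per 10 min over 240 min. AUC was calculated and expressed as % of the L-dopa effect.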

Data set [6] has as its system Rattus norvegicus. Description: Antiparkinsonian activity in 6-hydroxydopamine lesioned Wistar rat assessed as area under curve measured as number of rotation per 10 mins at 14.74 mg/kg, ip. It counts as functional. To be noted: route intraperitoneal. Summed up: as §3
For data set [7], the system named is Rattus norvegicus. Description: Cmax in Wistar rat at 14.8 mg/kg, po assessed as L-dopa level. Further details: dose 14.8 mg/kg, route oral. To be noted: in vivo. It is filed as ADME, organism-based. Summed up:
(§4)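 Naïve male Wistar rats (250–500 g), fasted overnight, dosed orally in 0.9% saline with benserazide (10 mg/kg) at dose equivalent to 12.5 mg/kg L-dopa. Heparinised tail-vein blood at various times; plasma extracted with 20% TFA in 10 mM metabisulphite with warfarin internal standard; L-dopa quantified by LC-MS/MS (positive ESI) against plasma standard curve 0.39–50 µM.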

Data set [8] deals with Rattus norvegicus. As to the kind of experiment: Apparent half life in Wistar rat at 14.8 mg/kg, po assessed as L-dopa level. It is filed as ADME, organism-based. More on the design: dose 14.8 mg/kg, route oral. Conditions: in vivo. Summed up: as §4
The test system of data set [9] is Rattus norvegicus. Description: AUC (0 to 4 hrs) in Wistar rat at 14.8 mg/kg, po assessed as L-dopa level. It is filed as ADME, organism-based, Plasma. More on the design: time < 4 hr, dose 14.8 mg/kg, route oral. Conditions: in vivo. Summed up: (§5)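 Naïve male Wistar rats (250–500 g), fasted overnight, dosed with compound in 0.9% saline together with benserazide (10 mg/kg), at a dose molar-equivalent to 12.5 mg/kg L-dopa. Heparinised tail-vein blood was sampled at intervals and the plasma stored at −80 °C. L-dopa was extracted with 20% TFA/10 mM metabisulphite plus warfarin internal standard and quantified by LC-MS/MS (positive ESI) against plasma standard curves.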

Data set [10] concerns Rattus norvegicus. As to the kind of experiment: Cmax in Wistar rat at 42.5 mg/kg, po assessed as L-dopa level. It is filed as ADME, organism-based. More on the design: dose 42.5 mg/kg, route oral. To be noted: in vivo. A digest of the protocol: as §4
The subject of data set [11] is Rattus norvegicus. As to the kind of experiment: Apparent half life in Wistar rat at 42.5 mg/kg, po assessed as L-dopa level. Conditions: in vivo. It counts as ADME, organism-based. Further details: dose 42.5 mg/kg, route oral. A digest of the protocol:
as §4

In data set [12] the test system is Rattus norvegicus. Description: AUC (0 to 4 hrs) in Wistar rat at 42.5 mg/kg, po assessed as L-dopa level. It counts as ADME, organism-based, Plasma. More on the design: time < 4 hr, dose 42.5 mg/kg, route oral. To be noted: in vivo. Summed up: as §5
In data set [13] the test system is Rattus norvegicus. As to the kind of experiment: Antiparkinsonian activity in 6-hydroxydopamine lesioned Wistar rat assessed as number of rotation per 10 mins at 20.97 mg/kg, po. It counts as functional. Summed up:
as §2

The test system of data set [14] is Rattus norvegicus. Description: Antiparkinsonian activity in 6-hydroxydopamine lesioned Wistar rat assessed as area under curve measured as number of rotation per 10 mins at 20.97 mg/kg, po. It counts as functional. A digest of the protocol: as §3
The subject of data set [15] is Rattus norvegicus. As to the kind of experiment: Antiparkinsonian activity in 6-hydroxydopamine lesioned Wistar rat assessed as duration of rotation per 10 mins at 20.97 mg/kg, po. It counts as functional. Summed up: as §1
In data set [16] the test system is Rattus norvegicus. As to the kind of experiment: Antiparkinsonian activity in 6-hydroxydopamine lesioned Wistar rat assessed as number of rotation per 10 mins at 22.75 mg/kg, po. It is filed as functional.
In data set [17] the test system is Rattus norvegicus. Description: Antiparkinsonian activity in 6-hydroxydopamine lesioned Wistar rat assessed as area under curve measured as number of rotation per 10 mins at 22.75 mg/kg, po. It counts as functional. Summed up: as §3
For data set [18], the system named is Rattus norvegicus. As to the kind of experiment: Antiparkinsonian activity in 6-hydroxydopamine lesioned Wistar rat assessed as duration of rotation per 10 mins at 22.75 mg/kg, po. It counts as functional. Summed up: as §1
In data set [19] the test system is Rattus norvegicus. Description: Antiparkinsonian activity in 6-hydroxydopamine lesioned Wistar rat assessed as number of rotation per 10 mins at 23.89 mg/kg, po. It is filed as functional.
The subject of data set [20] is Rattus norvegicus. Description: Antiparkinsonian activity in 6-hydroxydopamine lesioned Wistar rat assessed as area under curve measured as number of rotation per 10 mins at 23.89 mg/kg, po. It is filed as functional. Summed up:
as §3

In data set [21] the test system is Rattus norvegicus. Description: Antiparkinsonian activity in 6-hydroxydopamine lesioned Wistar rat assessed as duration of rotation per 10 mins at 23.89 mg/kg, po. It is filed as functional. Summed up:
as §1

In data set [22] the test system is Rattus norvegicus. As to the kind of experiment: Cmax in Wistar rat at 23.9 mg/kg, po assessed as L-dopa level. It counts as ADME, organism-based. Further details: dose 23.9 mg/kg, route oral. Conditions: in vivo. A digest of the protocol:
as §4

The subject of data set [23] is Rattus norvegicus. Description: AUC (0 to 4 hrs) in Wistar rat at 23.9 mg/kg, po assessed as L-dopa level. It counts as ADME, organism-based, Plasma. To be noted: in vivo. Further details: time < 4 hr, dose 23.9 mg/kg, route oral. A digest of the protocol:
as §5

Data set [24] deals with Rattus norvegicus. As to the kind of experiment: Antiparkinsonian activity in 6-hydroxydopamine lesioned Wistar rat assessed as number of rotation per 10 mins at 21.86 mg/kg, po. It is filed as functional.
The subject of data set [25] is Rattus norvegicus. As to the kind of experiment: Antiparkinsonian activity in 6-hydroxydopamine lesioned Wistar rat assessed as area under curve measured as number of rotation per 10 mins at 21.86 mg/kg, po. It is filed as functional. Summed up:
as §3

The subject of data set [26] is Rattus norvegicus. As to the kind of experiment: Antiparkinsonian activity in 6-hydroxydopamine lesioned Wistar rat assessed as duration of rotation per 10 mins at 21.86 mg/kg, po. It is filed as functional. A digest of the protocol: as §1

With `Cl.NC(=O)[C@@H](N)Cc1ccc(O)c(O)c1`, the Time in the data set with Rattus norvegicus [1] is 155 min; in the data set with Rattus norvegicus [2], 103 min. Besides, the Activity is 144 in the data set on Rattus norvegicus [3], 105 with Rattus norvegicus [4], 612 in the data set with Rattus norvegicus [5] and 1186 with Rattus norvegicus [6]. Moreover, the Cmax – broadly, the peak of the concentration-time curve – with Rattus norvegicus [7] came out at 2203 ng/mL. The t1/2 with Rattus norvegicus [8] amounted to 52 min. Further, the AUC (as a rule, concentration integrated over time) in the data set with Rattus norvegicus [9] was 256 µg·min/mL.

On to `CC(C)(C)C(=O)Oc1ccc(C[C@H](N)C(N)=O)cc1OC(=O)C(C)(C)C.Cl`, for which the Cmax with Rattus norvegicus [10] was 415 ng/mL. Besides, the t1/2 in the data set with Rattus norvegicus [11] was determined as 51 min. Besides, the AUC in the data set with Rattus norvegicus [12] amounted to 44 µg·min/mL.

For `CNC(=O)[C@@H](N)Cc1ccc(OC(C)=O)c(OC(C)=O)c1.Cl`, the figures for the Activity in the data set with Rattus norvegicus [13] and in the data set with Rattus norvegicus [14] were 1 and 26, respectively. Besides, the Time with Rattus norvegicus [15] was 0 min.

On to `CC(=O)Oc1ccc(C[C@H](N)C(=O)NC(C)C)cc1OC(C)=O.Cl`, for which the Activity in the data set with Rattus norvegicus [16] came to 2; with Rattus norvegicus [17], 26. The Time in the data set on Rattus norvegicus [18] turned out to be 0 min.

For the compound `CCOC(=O)Oc1ccc(C[C@H](N)C(N)=O)cc1OC(=O)OCC.Cl`, the results for the Activity with Rattus norvegicus [19] and in the data set with Rattus norvegicus [20] were 90 and 579, respectively. Besides, in the data set on Rattus norvegicus [21], the Time was 153 min. Moreover, in the data set with Rattus norvegicus [22], the Cmax is 690 ng/mL. Besides, the AUC in the data set with Rattus norvegicus [23] worked out at 95 µg·min/mL.

As for `CCNC(=O)[C@@H](N)Cc1ccc(OC(C)=O)c(OC(C)=O)c1.Cl`, the Activity in the data set with Rattus norvegicus [24] was determined as 6; in the data set with Rattus norvegicus [25] it was 20. In addition, the Time in the data set on Rattus norvegicus [26] was 3 min.
